Measurements as given in ChEMBL document CHEMBL1681705, “Optimisation of ITK inhibitors through successive iterative design cycles” (Bioorg Med Chem Lett, 2011).

Key:
[1] = target: Death-associated protein kinase 2 (Homo sapiens) (UniProt Q9UIK4); assay: Inhibition of DAPK2 at 1 uM; values are per cent of control
[2] = target: T1, Cytoplasmic tyrosine-protein kinase BMX (Homo sapiens) (UniProt P51813); assay: Inhibition of Bmx at 0.1 uM; values are per cent of control
T1 sequence (whole entry): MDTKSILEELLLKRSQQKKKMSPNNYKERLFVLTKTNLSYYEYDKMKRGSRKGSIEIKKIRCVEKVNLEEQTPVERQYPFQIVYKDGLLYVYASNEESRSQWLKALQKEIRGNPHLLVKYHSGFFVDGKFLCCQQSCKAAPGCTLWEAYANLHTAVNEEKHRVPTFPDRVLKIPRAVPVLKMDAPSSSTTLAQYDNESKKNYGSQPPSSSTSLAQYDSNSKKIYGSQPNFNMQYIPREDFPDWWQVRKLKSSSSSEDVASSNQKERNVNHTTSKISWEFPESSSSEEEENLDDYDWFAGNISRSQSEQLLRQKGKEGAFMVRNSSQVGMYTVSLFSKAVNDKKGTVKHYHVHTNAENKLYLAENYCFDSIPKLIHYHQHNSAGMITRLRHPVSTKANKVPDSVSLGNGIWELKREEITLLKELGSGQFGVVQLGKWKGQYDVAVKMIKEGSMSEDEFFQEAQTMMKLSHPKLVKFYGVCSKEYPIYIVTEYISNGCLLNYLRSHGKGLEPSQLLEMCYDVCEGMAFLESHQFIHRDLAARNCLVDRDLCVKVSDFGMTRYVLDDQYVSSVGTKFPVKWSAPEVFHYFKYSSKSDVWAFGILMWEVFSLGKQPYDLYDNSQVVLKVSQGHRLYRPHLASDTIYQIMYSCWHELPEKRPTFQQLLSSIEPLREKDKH

[3] = target: Platelet-derived growth factor receptor beta (Homo sapiens) (UniProt P09619); assay: Inhibition of PDGFRbeta at 1 uM
Summary of the method: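 Single-point screen within a 108-kinase selectivity panel. Each kinase was tested with inhibitor at 0.1 and 1.0 micromolar, and activity was recorded as percent inhibition.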

[4] = Inhibition of PDK1 at 0.1 uM
[5] = target: T2, Ephrin type-B receptor 4 (Homo sapiens) (UniProt P54760); assay: Inhibition of EphB4 at 0.1 uM; values are per cent of control
T2 sequence (whole entry): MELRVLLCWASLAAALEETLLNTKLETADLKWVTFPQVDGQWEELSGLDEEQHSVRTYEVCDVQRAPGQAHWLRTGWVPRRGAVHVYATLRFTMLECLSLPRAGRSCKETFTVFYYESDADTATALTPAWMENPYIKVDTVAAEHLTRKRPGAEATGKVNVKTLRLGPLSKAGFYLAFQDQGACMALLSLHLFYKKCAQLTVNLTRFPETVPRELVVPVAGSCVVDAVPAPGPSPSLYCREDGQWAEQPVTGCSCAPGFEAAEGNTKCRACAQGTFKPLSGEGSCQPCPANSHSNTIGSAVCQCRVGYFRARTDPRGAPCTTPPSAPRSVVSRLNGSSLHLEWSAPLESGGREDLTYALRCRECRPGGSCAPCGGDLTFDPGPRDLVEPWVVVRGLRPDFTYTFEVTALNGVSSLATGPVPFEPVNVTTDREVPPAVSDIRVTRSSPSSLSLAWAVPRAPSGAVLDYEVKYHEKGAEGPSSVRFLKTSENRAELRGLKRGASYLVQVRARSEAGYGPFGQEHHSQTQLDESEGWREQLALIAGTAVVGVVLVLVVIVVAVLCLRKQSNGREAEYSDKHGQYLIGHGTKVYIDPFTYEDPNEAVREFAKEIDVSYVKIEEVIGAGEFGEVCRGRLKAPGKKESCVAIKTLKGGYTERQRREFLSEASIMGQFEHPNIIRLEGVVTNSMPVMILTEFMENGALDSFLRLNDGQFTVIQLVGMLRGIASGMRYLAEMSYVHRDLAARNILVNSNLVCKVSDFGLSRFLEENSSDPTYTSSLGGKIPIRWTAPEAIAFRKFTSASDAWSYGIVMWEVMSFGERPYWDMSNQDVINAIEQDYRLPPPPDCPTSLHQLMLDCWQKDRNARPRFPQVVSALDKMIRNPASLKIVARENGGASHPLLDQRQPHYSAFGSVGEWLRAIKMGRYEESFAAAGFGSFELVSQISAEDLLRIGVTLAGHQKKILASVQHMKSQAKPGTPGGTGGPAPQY

[6] = target: Ephrin type-A receptor 2 (Homo sapiens) (UniProt P29317); assay: Inhibition of EphA2 at 0.1 uM; values are per cent of control
[7] = target: Ephrin type-A receptor 5 (Homo sapiens) (UniProt P54756); assay: Inhibition of EphA5 at 1 uM; values are per cent of control
[8] = target: Mitogen-activated protein kinase 10 (Homo sapiens) (UniProt P53779); assay: Inhibition of JNK3 at 1 uM
Summary of the method: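 Single-point profiling in a panel of 108 kinases. Each selected inhibitor was tested at two concentrations, 0.1 and 1.0 micromolar. Values are reported as inhibition at each concentration.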

[9] = target: Receptor tyrosine-protein kinase erbB-4 (Homo sapiens) (UniProt Q15303); assay: Inhibition of ErbB4 at 0.1 uM; values are per cent of control
[10] = target: T3, Aurora kinase A (Homo sapiens) (UniProt O14965); assay: Inhibition of aurora-A at 0.1 uM; values are per cent of control
T3 sequence (whole entry): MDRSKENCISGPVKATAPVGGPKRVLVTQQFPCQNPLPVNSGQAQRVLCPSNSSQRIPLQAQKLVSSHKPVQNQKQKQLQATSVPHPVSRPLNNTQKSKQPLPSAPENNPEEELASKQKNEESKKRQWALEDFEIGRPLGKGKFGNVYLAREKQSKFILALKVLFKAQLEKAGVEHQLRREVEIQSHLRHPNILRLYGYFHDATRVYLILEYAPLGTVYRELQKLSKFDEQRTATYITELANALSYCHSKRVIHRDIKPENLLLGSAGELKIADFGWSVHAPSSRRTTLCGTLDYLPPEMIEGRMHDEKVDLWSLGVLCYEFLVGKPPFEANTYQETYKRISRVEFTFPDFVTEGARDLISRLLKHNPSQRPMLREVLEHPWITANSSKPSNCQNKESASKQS

[11] = target: RAC-alpha serine/threonine-protein kinase (Homo sapiens) (UniProt P31749); assay: Inhibition of PKBalpha at 1 uM; values are per cent of control
[12] = target: Angiopoietin-1 receptor (Homo sapiens) (UniProt Q02763); assay: Inhibition of Tie2 at 0.1 uM; values are per cent of control

Sequence of Platelet-derived growth factor receptor beta (Homo sapiens) (P09619 whole entry): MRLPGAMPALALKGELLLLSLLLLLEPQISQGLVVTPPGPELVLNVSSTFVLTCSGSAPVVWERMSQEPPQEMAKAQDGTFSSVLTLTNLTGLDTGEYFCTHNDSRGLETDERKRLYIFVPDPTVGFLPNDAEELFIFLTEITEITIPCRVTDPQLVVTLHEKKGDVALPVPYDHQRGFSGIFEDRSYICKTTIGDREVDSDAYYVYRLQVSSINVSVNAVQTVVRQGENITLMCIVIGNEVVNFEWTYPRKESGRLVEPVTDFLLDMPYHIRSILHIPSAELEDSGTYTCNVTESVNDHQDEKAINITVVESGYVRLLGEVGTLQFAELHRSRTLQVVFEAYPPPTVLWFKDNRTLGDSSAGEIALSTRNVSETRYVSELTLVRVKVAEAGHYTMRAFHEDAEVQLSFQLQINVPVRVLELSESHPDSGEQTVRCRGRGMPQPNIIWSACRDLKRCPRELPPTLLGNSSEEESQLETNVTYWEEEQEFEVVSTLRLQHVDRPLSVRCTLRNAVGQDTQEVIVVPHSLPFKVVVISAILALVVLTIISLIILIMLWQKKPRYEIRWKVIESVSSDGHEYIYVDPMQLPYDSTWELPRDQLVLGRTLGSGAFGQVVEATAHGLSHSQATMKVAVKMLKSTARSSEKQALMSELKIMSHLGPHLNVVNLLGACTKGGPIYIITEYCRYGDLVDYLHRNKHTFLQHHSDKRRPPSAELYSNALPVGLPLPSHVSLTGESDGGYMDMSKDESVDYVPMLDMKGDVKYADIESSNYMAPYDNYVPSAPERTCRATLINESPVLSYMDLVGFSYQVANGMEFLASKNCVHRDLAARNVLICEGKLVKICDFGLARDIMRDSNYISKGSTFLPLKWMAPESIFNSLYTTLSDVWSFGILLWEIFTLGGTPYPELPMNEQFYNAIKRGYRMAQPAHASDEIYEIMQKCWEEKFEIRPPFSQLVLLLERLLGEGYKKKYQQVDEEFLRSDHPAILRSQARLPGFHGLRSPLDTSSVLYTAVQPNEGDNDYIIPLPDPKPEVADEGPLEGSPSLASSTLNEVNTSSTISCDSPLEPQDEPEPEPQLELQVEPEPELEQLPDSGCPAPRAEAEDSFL
Sequence of Ephrin type-A receptor 5 (Homo sapiens) (P54756 whole entry): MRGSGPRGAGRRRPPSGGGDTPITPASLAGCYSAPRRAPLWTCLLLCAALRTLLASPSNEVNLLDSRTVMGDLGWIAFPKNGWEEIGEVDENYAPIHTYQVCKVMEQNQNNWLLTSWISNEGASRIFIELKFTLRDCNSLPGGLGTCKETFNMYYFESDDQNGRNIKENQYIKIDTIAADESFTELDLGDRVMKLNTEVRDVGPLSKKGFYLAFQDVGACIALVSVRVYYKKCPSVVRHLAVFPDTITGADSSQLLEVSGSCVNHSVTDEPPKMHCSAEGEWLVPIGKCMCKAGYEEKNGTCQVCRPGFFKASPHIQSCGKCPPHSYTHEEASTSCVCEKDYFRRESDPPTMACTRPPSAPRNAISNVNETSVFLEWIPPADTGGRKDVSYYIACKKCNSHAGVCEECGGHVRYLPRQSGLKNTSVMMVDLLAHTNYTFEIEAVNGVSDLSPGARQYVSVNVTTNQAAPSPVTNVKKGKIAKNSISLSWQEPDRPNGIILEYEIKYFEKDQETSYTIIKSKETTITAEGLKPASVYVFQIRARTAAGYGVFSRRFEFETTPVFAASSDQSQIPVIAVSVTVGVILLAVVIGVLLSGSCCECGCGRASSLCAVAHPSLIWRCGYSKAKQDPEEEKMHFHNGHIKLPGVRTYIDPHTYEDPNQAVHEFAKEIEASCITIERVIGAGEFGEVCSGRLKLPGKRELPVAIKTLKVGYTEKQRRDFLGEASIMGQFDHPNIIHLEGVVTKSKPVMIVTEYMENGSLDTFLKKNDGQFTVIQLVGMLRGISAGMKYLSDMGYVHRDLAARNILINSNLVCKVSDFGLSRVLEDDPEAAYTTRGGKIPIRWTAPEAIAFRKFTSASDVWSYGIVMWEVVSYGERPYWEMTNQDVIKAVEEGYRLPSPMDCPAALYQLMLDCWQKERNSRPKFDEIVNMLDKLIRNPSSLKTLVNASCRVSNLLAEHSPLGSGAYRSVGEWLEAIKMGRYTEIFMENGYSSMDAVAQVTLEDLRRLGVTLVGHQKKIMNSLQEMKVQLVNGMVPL
Sequence of Death-associated protein kinase 2 (Homo sapiens) (Q9UIK4 whole entry, looked up): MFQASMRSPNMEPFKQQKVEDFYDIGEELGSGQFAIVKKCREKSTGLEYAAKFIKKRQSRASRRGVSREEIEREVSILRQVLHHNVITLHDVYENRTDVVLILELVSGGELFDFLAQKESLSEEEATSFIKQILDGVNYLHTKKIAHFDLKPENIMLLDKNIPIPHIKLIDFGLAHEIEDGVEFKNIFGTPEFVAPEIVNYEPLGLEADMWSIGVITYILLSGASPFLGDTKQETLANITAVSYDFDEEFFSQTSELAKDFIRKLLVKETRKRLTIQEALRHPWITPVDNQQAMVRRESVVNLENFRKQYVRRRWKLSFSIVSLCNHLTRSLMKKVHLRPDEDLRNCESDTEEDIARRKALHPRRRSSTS
Sequence of Receptor tyrosine-protein kinase erbB-4 (Homo sapiens) (Q15303 whole entry): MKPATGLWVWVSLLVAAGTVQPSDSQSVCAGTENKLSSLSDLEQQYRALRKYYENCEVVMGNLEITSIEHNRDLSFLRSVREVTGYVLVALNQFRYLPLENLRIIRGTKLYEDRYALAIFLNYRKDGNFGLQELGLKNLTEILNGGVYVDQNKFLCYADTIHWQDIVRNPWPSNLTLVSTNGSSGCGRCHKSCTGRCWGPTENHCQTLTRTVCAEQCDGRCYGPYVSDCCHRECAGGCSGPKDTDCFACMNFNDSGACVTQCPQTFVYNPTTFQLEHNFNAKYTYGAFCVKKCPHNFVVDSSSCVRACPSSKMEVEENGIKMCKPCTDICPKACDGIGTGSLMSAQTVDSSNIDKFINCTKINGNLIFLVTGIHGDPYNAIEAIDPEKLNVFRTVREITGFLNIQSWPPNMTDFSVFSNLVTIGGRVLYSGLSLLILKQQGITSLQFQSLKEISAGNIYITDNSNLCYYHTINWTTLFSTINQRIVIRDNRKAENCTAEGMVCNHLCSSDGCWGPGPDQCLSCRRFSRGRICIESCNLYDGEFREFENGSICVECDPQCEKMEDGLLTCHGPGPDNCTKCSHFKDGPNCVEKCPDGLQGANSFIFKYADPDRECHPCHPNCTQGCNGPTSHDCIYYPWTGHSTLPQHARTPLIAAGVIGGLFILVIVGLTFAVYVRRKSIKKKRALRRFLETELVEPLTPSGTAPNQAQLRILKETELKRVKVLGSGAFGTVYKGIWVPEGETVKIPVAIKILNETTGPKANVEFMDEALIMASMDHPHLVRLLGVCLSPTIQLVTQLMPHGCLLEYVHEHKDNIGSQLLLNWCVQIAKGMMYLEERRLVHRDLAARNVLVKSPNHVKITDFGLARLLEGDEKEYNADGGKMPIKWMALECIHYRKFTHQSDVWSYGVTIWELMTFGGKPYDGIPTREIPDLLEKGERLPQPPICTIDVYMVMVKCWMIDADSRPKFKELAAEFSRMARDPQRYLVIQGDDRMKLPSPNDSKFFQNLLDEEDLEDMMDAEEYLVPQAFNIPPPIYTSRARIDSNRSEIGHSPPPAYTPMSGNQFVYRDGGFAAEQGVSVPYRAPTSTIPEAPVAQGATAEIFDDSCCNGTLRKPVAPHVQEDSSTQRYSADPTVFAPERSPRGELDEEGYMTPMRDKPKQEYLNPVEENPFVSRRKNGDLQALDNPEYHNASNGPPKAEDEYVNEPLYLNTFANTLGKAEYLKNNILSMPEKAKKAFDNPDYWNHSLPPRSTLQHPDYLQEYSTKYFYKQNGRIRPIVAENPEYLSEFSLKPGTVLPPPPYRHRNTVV
Sequence of Mitogen-activated protein kinase 10 (Homo sapiens) (P53779 whole entry): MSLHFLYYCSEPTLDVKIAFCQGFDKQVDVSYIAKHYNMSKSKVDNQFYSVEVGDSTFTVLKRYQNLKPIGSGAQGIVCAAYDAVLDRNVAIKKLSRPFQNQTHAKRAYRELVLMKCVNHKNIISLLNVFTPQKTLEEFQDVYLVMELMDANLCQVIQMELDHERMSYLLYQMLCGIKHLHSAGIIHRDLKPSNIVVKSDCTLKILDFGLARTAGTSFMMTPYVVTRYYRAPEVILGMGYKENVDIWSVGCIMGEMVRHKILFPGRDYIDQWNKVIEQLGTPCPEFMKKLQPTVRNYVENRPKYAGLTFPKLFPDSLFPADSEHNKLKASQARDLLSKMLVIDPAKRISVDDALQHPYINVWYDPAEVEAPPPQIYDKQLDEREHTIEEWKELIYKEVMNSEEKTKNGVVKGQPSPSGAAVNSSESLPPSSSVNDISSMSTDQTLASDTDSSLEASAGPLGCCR
Sequence of RAC-alpha serine/threonine-protein kinase (Homo sapiens) (P31749 whole entry): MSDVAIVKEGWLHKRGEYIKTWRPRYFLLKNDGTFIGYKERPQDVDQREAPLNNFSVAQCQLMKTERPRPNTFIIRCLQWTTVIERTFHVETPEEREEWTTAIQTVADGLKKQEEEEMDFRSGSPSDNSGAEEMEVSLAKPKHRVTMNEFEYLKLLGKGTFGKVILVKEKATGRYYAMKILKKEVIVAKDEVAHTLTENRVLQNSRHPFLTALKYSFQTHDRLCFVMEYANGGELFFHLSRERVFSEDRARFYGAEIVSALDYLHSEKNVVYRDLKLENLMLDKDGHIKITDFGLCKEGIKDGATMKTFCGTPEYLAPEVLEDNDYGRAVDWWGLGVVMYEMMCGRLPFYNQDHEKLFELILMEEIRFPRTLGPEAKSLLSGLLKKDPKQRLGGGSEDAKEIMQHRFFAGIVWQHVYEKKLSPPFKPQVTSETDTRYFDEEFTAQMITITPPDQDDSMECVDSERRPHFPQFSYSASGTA

| SMILES | residual activity [1] | residual activity [2] | inhibition [3] | inhibition [4] | residual activity [5] | residual activity [6] | residual activity [7] | inhibition [8] | residual activity [9] | residual activity [10] | residual activity [11] | residual activity [12] |
| --- | --- | --- | --- | --- | --- | --- | --- | --- | --- | --- | --- | --- |
| Cc1ccc2cc(-c3n[nH]c4ccc(NC5CCNC5)cc34)[nH]c2c1 (centres undefined) | 61% | 15% | 34% | 46% | 106% | 47% | 50% | 36% | 81% | 5% | 69% | 17% |
| Cc1ccc2cc(-c3n[nH]c4ccc(NC5CCN(Cc6ccccc6)CC5)cc34)[nH]c2c1 | 112% | 45% | 42% | 87% | 101% | 25% | 22% | 91% | 43% | 34% | 86% | 83% |
